Columns and labels:
[1] = Induction of apoptosis in mouse Ba/F3 NPM-ALK cells at 50 nM after 48 hrs by annexin V assay; format: functional
Outline: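 Parental Ba/F3 (with IL-3), Ba/F3 NPM-ALK or SU-DHL-1 cells treated with 50 nM or DMSO for 48 h. Annexin V/7-AAD staining read by flow cytometry; percent Annexin V-positive cells counted.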

[2] = target: Nucleophosmin (Mus musculus) (UniProt Q61937); assay: Inhibition of NPM-ALK in mouse Ba/F3 NPM-ALK cells at 50 nM; format: cell-based; settings: TDE = time-dependent effect
Nucleophosmin (Mus musculus), sequence (Q61937 whole entry): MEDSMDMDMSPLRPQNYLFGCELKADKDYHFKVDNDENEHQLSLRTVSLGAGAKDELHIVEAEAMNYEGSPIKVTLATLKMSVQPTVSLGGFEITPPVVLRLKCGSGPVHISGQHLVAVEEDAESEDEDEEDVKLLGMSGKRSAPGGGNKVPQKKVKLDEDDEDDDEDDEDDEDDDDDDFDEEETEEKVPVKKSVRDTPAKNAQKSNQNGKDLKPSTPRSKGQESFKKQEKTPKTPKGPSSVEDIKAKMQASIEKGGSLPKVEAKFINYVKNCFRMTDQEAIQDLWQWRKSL

[3] = target: Signal transducer and activator of transcription 3 (Homo sapiens) (UniProt P40763); assay: Inhibition of STAT3 in human Karpas299 cells at 50 nM; format: cell-based; settings: KARPAS-299, TDE = time-dependent effect
Signal transducer and activator of transcription 3 (Homo sapiens), sequence (P40763 whole entry): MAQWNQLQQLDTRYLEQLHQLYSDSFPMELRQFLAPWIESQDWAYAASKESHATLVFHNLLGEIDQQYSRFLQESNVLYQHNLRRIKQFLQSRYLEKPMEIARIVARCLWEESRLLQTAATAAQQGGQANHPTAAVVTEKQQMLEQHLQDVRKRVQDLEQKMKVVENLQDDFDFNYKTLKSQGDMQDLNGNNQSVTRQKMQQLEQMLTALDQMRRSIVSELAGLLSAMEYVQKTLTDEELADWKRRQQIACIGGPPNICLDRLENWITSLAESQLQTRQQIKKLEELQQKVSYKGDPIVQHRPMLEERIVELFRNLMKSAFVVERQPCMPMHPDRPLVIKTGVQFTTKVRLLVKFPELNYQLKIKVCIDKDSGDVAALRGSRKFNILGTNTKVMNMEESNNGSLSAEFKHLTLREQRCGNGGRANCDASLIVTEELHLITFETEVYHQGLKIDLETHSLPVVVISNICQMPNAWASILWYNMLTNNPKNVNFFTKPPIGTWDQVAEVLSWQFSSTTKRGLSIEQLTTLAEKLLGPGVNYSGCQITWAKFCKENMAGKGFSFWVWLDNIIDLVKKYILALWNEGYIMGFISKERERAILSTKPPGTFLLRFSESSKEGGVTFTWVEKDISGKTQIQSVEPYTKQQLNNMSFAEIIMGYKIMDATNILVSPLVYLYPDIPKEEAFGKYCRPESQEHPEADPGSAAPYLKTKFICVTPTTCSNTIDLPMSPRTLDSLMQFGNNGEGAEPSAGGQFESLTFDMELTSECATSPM
Outline: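 Ba/F3 NPM-ALK or Karpas-299 cells held at 50 nM for times from 15 min onward. Phospho-NPM-ALK and phospho-STAT3 read by Western blot.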

[4] = Elimination half life in human Karpas299 cells xenografted SCID beige mouse at 20 mg/kg, po; format: ADME, organism-based, KARPAS-299; parameters: dose 20 mg/kg, route oral; settings: in vivo
Outline: (§1)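 Mice given a single oral dose of 20 mg/kg as a solution in 10% 1-methyl-2-pyrrolidinone/90% PEG 300. Plasma levels measured to give Cmax, bioavailability and elimination half-life.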

[5] = Bioavailability in human Karpas299 cells xenografted SCID beige mouse at 20 mg/kg; format: ADME, organism-based, KARPAS-299; settings: in vivo; outline: as §1
[6] = Antiproliferative activity against mouse Ba/F3 NPM-ALK cells assessed as luciferase expression after 2 to 3 days; format: functional, cell-based
Outline: (§2)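 Ba/F3 cells carrying luciferase, either parental (with IL-3) or transformed by NPM-ALK or TEL-kinase fusions, 25,000 per well with serial dilutions or DMSO for 2–3 days. Bright-Glo luminescence taken as proliferation/survival. IC50 from curve fit.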

[7] = Cytotoxicity against mouse parental Ba/F3 cells assessed as luciferase expression up to 1 uM after 2 to 3 days; format: cell-based; settings: baf3; outline: as §2
[8] = test system: KARPAS-299; assay: Antiproliferative activity against human Karpas299 cells assessed as luciferase expression after 72 hrs; format: functional, cell-based; settings: KARPAS-299, 72 h
Outline: (§3)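 Luciferase-expressing Karpas-299 or SU-DHL-1 cells, 25,000 per well, exposed to serial dilutions or DMSO for 72 h. Bright-Glo luminescence normalized to DMSO wells as percent survival. IC50 from curve fit.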

[9] = test system: SU-DHL-1; assay: Antiproliferative activity against human SUDHL1 cells assessed as luciferase expression after 72 hrs; format: functional, cell-based; settings: SU-DHL-1, 72 h; outline: as §3
[10] = target: Nucleophosmin (Mus musculus) (UniProt Q61937); assay: Inhibition of NPM-ALK autophosphorylation in mouse Ba/F3 NPM-ALK cells after 4 hrs; format: cell-based
Outline: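 Ba/F3 NPM-ALK cells exposed to a range of concentrations for 4 h. NPM-ALK autophosphorylation read by Western blot. IC50 from quantified band intensities.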

[11] = test system: BaF3; assay: Inhibition of mouse wild type BaF3/WT Luc+ cell proliferation; format: functional, cell-based; outline: as §2
[12] = target: T1, Signal transducer and activator of transcription 5A (Homo sapiens) (UniProt P42229); assay: Inhibition of STAT5 phosphorylation in human Karpas299 cells; format: cell-based; settings: KARPAS-299
T1 sequence (whole entry): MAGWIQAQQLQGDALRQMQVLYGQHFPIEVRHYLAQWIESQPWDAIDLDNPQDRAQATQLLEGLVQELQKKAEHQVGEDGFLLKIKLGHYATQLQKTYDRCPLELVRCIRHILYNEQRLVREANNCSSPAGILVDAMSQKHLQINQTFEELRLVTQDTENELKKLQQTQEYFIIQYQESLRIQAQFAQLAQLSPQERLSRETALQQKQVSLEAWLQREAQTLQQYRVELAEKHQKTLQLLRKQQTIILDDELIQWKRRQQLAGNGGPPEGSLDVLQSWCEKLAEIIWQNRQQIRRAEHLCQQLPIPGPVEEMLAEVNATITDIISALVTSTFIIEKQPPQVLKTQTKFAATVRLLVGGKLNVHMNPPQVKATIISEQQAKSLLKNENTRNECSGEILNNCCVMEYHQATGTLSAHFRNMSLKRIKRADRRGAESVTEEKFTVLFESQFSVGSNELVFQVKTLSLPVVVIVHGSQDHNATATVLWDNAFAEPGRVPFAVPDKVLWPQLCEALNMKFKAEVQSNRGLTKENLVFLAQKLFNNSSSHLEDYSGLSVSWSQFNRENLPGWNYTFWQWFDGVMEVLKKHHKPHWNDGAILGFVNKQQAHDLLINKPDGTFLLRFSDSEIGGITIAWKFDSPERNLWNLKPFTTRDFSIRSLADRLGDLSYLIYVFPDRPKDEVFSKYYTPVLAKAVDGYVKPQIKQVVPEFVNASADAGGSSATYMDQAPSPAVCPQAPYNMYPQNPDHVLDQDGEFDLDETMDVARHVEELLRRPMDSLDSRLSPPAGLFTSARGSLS
Outline: (§4)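 Ba/F3 NPM-ALK, Karpas-299 or SU-DHL-1 cells treated for 4 h with DMSO or increasing concentrations. STAT3 and STAT5 phosphorylation read by Western blot of lysates.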

[13] = target: Signal transducer and activator of transcription 3 (Mus musculus) (UniProt P42227); assay: Inhibition of STAT3 phosphorylation in mouse Ba/F3 NPM-ALK cells; format: cell-based; outline: as §4
Signal transducer and activator of transcription 3 (Mus musculus), sequence (P42227 whole entry): as the sequence (P40763 whole entry) above, with E760D counted along it

[14] = target: Signal transducer and activator of transcription 3 (Homo sapiens) (UniProt P40763); assay: Inhibition of STAT3 phosphorylation in human Karpas299 cells; format: cell-based; settings: KARPAS-299; outline: as §4
[15] = target: Signal transducer and activator of transcription 3 (Homo sapiens) (UniProt P40763); assay: Inhibition of STAT3 phosphorylation in human SUDHL1 cells; format: cell-based; outline: as §4
[16] = target: T2, Signal transducer and activator of transcription 5A (Mus musculus) (UniProt P42230); assay: Inhibition of STAT5 phosphorylation in mouse Ba/F3 NPM-ALK cells; format: cell-based; outline: as §4
T2 sequence (whole entry): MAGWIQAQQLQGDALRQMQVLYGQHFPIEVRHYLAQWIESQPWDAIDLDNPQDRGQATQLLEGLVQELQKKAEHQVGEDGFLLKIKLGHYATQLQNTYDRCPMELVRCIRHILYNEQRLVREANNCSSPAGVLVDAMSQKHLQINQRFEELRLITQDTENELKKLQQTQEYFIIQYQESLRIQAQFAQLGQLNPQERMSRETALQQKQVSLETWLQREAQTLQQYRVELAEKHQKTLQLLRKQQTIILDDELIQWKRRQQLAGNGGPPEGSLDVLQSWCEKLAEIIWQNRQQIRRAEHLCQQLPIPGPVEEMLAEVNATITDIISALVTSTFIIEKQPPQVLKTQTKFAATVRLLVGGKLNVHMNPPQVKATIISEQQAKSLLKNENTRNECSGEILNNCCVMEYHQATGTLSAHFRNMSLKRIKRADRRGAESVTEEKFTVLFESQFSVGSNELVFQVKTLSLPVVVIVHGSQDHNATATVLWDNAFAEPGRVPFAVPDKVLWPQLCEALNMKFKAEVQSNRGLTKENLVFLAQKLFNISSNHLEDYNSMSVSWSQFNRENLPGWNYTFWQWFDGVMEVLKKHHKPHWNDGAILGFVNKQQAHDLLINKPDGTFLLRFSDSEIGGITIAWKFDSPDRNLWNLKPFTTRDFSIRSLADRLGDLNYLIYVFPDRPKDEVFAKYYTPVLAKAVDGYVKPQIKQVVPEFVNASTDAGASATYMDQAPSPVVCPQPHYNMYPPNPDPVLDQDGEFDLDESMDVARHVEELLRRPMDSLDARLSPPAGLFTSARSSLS

[17] = target: T1, Signal transducer and activator of transcription 5A (Homo sapiens); assay: Inhibition of STAT5 phosphorylation in human SUDHL1 cells; format: cell-based; outline: as §4

## COc1cc(N2CCC(N3CCN(C)CC3)CC2)ccc1Nc1ncc(Cl)c(Nc2ccccc2S(=O)(=O)C(C)C)n1 [TAE-684]
[1]
  Activity: 85%
[2]
  Activity: tde
[3]
  Activity: tde
[4]
  half-life: 12 h
[5]
  bioavailability: 60%
[6]
  IC50: 3 nM
[7]
  Activity: Not Active
[8]
  IC50: 3 nM
[9]
  IC50: 2 nM
[10]
  Activity: Dose-dependent effect
[11]
  IC50: 2750 nM
[12]
  Activity: Dose-dependent effect
[13]
  Activity: Dose-dependent effect
[14]
  Activity: Dose-dependent effect
[15]
  Activity: Dose-dependent effect
[16]
  Activity: Dose-dependent effect
[17]
  Activity: Dose-dependent effect

Reference: ChEMBL document CHEMBL1156430, “Identification of NVP-TAE684, a potent, selective, and efficacious inhibitor of NPM-ALK” (Proc Natl Acad Sci U S A, 2007)
